How the values were obtained:
[1] = test system: Hs68 (human foreskin fibroblast) cells; assay: In vitro cytotoxicity; type: cell-based; conditions: Hs68, read-out: IC50 (concentration necessary for 50% inhibition), Hs68 cells
Outline: (§1)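 Cells grown in DMEM with 10% FBS, penicillin/streptomycin, L-glutamine and 1 mM sodium pyruvate at 37 °C, 5% CO2. Seeded at 3 × 10^3 cells/well for 24 h, then exposed 72 h to test compound at 6.25, 12.5, 25, 50 and 100 μM; 5-FU as positive control. MTT 0.5 mg mL−1 for 3 h at 37 °C; formazan dissolved in DMSO, read at A570. Untreated cells set as 100% viability; IC50 given as mean ±SD, n = 3.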

[2] = test system: human non-small-cell lung cancer cells (A549); assay: In vitro cytotoxicity; type: cell-based
Outline: as §1

[3] = Solubility observation; type: physicochemical; conditions: compounds with two nitro groups

SMILES | Cytotoxic activity against A549 cells (in words) [2] | Solubility (in words) [3] | also measured
O=c1[nH]cc(F)c(=O)[nH]1 [5-FU, 5-Fluorouracil] | – | – | IC50 [1]: 3.08 ± 0.4 µM
Brc1ccc2nc(/C=C/c3ccco3)c(/C=C/c3ccco3)nc2c1 [Compound 4a, 6-Bromo-2,3-bis[(E)-2-(furan-2-yl)vinyl]quinoxaline] | exhibited cytotoxic activities | – | –
Brc1ccc2nc(/C=C/c3cccs3)c(/C=C/c3cccs3)nc2c1 [Compound 4b, 6-Bromo-2,3-bis[(E)-2-(thiophen-2-yl)vinyl]quinoxaline] | exhibited cytotoxic activities | – | –
COc1ccccc1/C=C/c1nc2ccc(Br)cc2nc1/C=C/c1ccccc1OC [Compound 4e, 6-Bromo-2,3-bis[(E)-2-methoxystyryl]quinoxaline] | exhibited cytotoxic activities | – | –
O=[N+]([O-])c1cccc(/C=C/c2nc3ccc(Br)cc3nc2/C=C/c2cccc([N+](=O)[O-])c2)c1 [Compound 4f, 6-Bromo-2,3-bis[(E)-3-nitrostyryl]quinoxaline] | – | reduced the solubility | –
Clc1cccc(/C=C/c2nc3ccc(Br)cc3nc2/C=C/c2cccc(Cl)c2)c1 [Compound 4g, 6-Bromo-2,3-bis[(E)-3-chlorostyryl]quinoxaline] | exhibited cytotoxic activities | – | –
O=[N+]([O-])c1ccc(/C=C/c2nc3ccc(Br)cc3nc2/C=C/c2ccc([N+](=O)[O-])cc2)cc1 [Compound 4k, 6-Bromo-2,3-bis[(E)-4-nitrostyryl]quinoxaline] | – | reduced the solubility | –
COc1ccc(/C=C/c2nc3ccc(Br)cc3nc2/C=C/c2ccc(OC)cc2)cc1 [Compound 4l, 6-Bromo-2,3-bis[(E)-4-methoxystyryl]quinoxaline] | exhibited cytotoxic activities | – | –
O=[N+]([O-])c1cccc(/C=C/c2nc3ccc([N+](=O)[O-])cc3nc2/C=C/c2cccc([N+](=O)[O-])c2)c1 [Compound 5f, 6-Nitro-2,3-bis[(E)-3-nitrostyryl]quinoxaline] | – | reduced the solubility | –
O=[N+]([O-])c1ccc2nc(/C=C/c3cccc(Cl)c3)c(/C=C/c3cccc(Cl)c3)nc2c1 [Compound 5g, 2,3-Bis[(E)-3-chlorostyryl]-6-nitroquinoxaline] | exhibited cytotoxic activities | – | –
O=[N+]([O-])c1ccc(/C=C/c2nc3ccc([N+](=O)[O-])cc3nc2/C=C/c2ccc([N+](=O)[O-])cc2)cc1 [Compound 5k, 6-Nitro-2,3-bis[(E)-4-nitrostyryl]quinoxaline] | – | reduced the solubility | –
